Compound activity deposited in PubChem BioAssay by several laboratories.
RanGTP-Impb inh: disruptors of Ran-importin-beta complex formation – biochemical, FRET, CFP-Ran, YFP-importin-beta, homogeneous, primary screen. actives 1.1% (n = 300,000). cell-free CFP-Ran/YFP-importin-beta FRET ratio. AID 2216. inhibition, % (no concentration beside the values);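 active = more than half of the replicate wells show a fall in the fluorescence ratio signal beyond about 16%, limit read from the data, passing the limit was not always enough; inconclusive = exactly half of the replicate wells pass the set limit; inactive = fewer than half of replicates pass the limit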
Runt-SMMHC FRET: inhibitors of human RUNX1 Runt domain binding to CBFb-SMMHC; Cerulean-Runt/Venus-CBFb-SMMHC FRET ratio 530/480, 1 h; AID 1434; inhibition, % at 20 µM; Q01196+Q13951; actives 0.74% (n = 220,000);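 active = mean inhibition across duplicate retests at 20 µM reaching about 50%, limit read from the data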;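 note: inhibitors lower the FRET ratio by blocking Runt binding to CBFb-SMMHC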
CaV13 FRET inh: Primary screen for inhibitors of IQ motif and Ca2+-dependent inactivation inhibitor domain binding in CACNA1D, Förster resonance energy transfer in living cells, …; inhibition, % at 12.3 µM; actives 0.098% (n = 340,000); HEK cells, CFP/YFP FRET ICDI-IQ, plate reader, 10 min; percent FRET-ratio fall versus neutral wells; AID 743397;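 active = mean replicate inhibition of at least 30% and at least 1% of replicates passing that level; inconclusive = only one of the two criteria is met; inactive = neither criterion is met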
Runt-CBFb FRET: blocks binding of human RUNX1 Runt domain to CBFb. Q01196+Q13951. Cerulean-Runt/Venus-CBFb FRET ratio 530/480, 1 h. inhibition, % at 20 µM. actives 0.46% (n = 220,000). AID 1496;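 active = inhibition over about 50% at 20 µM in the single-dose screen, limit read from the data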
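Measured by: fluorescence energy transfer, 422 nm excitation, 530/480 nm emission; test system: Cerulean-tagged RUNX1 Runt domain (FRET donor) fusion protein; buffer or medium: Tris pH 7.5 buffer with BSA; compound: one dose, 20 µM compound, 1% DMSO; times: two 1 h room-temperature incubations shielded from light; benchmarks: unlabeled CBFb 5 µM, positive control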
Runt-CBFb TRFRET: disrupts human RUNX1 Runt domain binding to CBFb. inhibition, % at 20 µM. actives 20% (n = 480). TR-FRET RUNX1 Runt domain-CBFb binding. shares compounds with Runt-CBFb FRET; in the data active = inhibition above about 40%
YIC counter: counter-screen YIC FRET for RanGTP-importin-beta inhibitors. Purified YIC probe, intramolecular FRET ratio YFP/CFP. shares compounds with RanGTP-Impb inh. IC50, µM. AID 435026. actives 40% (n = 1,000);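 active = fitted half-maximal inhibitory concentration no more than tenfold above the top dose tested; inconclusive = flat fit with 30 to 70% activity, or poor fit; inactive = half-maximal concentration beyond tenfold above the top dose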
Numbers stand for hits; i = inactive; ? = inconclusive; nt = no result shown. Compounds with a hit are over-represented: about 1.2% of the library has one in this group of screens.

SMILES	RanGTP-Impb inh	Runt-SMMHC FRET	CaV13 FRET inh	Runt-CBFb FRET	YIC counter	others
CCCC(c1nnnn1Cc1ccc(OC)cc1)N1CCC(C(N)=O)CC1 (centres undefined)	?	i	i	i	nt
COc1ccc(N2CCN(CCCNC(=O)Cn3c(=O)c4cccn4c4cccnc43)CC2)cc1	i	nt	i	nt	nt
Cc1c(CCC(=O)NCCCN2CCCC2=O)c(=O)oc2c(C)c(O)ccc12	33	nt	nt	nt	16
Cc1nc2[nH]c(=O)c3c(n2n1)NC1=C(C(=O)CC(C)(C)C1)C3c1ccc(F)cc1 (centres undefined)	35	100	i	80	4.1	Runt-CBFb TRFRET=i
CCN(CC)Cc1c(O)c(Cl)cc2c(C)c(C)c(=O)oc12	20	91	nt	83	30	Runt-CBFb TRFRET=i
COc1ccc(CN(C)C(=O)C2CSC3(C)CCC(=O)N23)c(OC)c1 (centres undefined)	nt	nt	i	nt	nt
Cc1cc(C)c2cc(C#N)c(NCCCNC(=O)CCC(=O)O)nc2c1	?	i	i	i	nt
C=CCn1c(=O)c(C(=O)Nc2ccc(C)cc2)c(O)c2ccccc21	28	nt	i	nt	i
CC(=O)Nc1ccc(S(=O)(=O)N(C)CC(=O)OCCOc2cccc(C)c2)cc1	i	nt	i	nt	nt
COC(=O)c1c(NC(=O)c2ccc([N+](=O)[O-])o2)sc2c1CCN(C(C)C)C2	16	nt	i	nt	i
O=C1NC(=S)S/C1=C1\Sc2ccccc2N1CCCS(=O)(=O)O	27	123	nt	88	15	Runt-CBFb TRFRET=i
Cc1ccc2nc(N3CCN(C(=O)c4cccs4)CC3)c(C#N)cc2c1	18	124	i	56	16	Runt-CBFb TRFRET=i
Cc1ccc(S(=O)(=O)Cc2ccc(C(=O)N3CCN(Cc4ccccc4)CC3)o2)cc1	i	i	i	i	nt
COC(=O)c1cc(=O)nc(NN=Cc2ccccc2O)s1	nt	nt	i	nt	nt
Cc1c(CCC(=O)NC2CC2)c(=O)oc2c(C)c(O)ccc12	27	nt	nt	nt	20
O=C1C=C(Nc2ccc(Cl)cc2Cl)CC(c2ccco2)C1 (centres undefined)	24	i	i	i	i
COc1cc2c(cc1OC)CN(Cc1cccs1)CC2	18	i	nt	i	i
Cc1cc2cccc(C)c2nc1SCC(=O)NC1CCCCC1	i	nt	i	nt	nt
COc1ccc(N2C(=O)C(F)(F)C2c2ccc(C)cc2)cc1OC (centres undefined)	i	i	i	i	nt
O=C(/C=C/c1cccs1)Nc1ccc([N+](=O)[O-])cc1	19	i	i	i	i
Cc1c(Br)c(=O)oc2c(Br)c(O)c(O)cc12	26	76	i	55	11
NC(=O)c1sc2nccc(Nc3ccccc3)c2c1N	39	i	i	i	i
CCOC(=O)CSc1nnc2n1C(C)(C)Cc1ccccc1-2	?	i	i	i	nt
CCCC1C(C#N)=C(N)Oc2cc(C)n(C)c(=O)c21 (centres undefined)	18	97	i	95	i	Runt-CBFb TRFRET=63
CSc1ccc(/C=C2\CCn3c2nc2cc(C(=O)O)ccc2c3=O)cc1	i	nt	i	nt	nt
SMILES	RanGTP-Impb inh	Runt-SMMHC FRET	CaV13 FRET inh	Runt-CBFb FRET	YIC counter	others
COc1ccc(C(=O)c2cc3ccc(O)cc3oc2=O)cc1	48	88	i	88	15	Runt-CBFb TRFRET=i
CCN(CC)CCCNc1cc(C)c(C#N)c2nc3ccccc3n12	nt	nt	i	nt	nt
Cc1cccc(N2CCN(C(=O)C3COc4ccccc4O3)CC2)c1C (centres undefined)	26	i	i	i	i
N#Cc1c(N)n[nH]c1CCCN	i	i	i	i	nt
COc1ccc2c(c1)c(=O)oc1cc(O)ccc12	i	i	nt	i	nt
Cc1c(CC(=O)O)c(=O)oc2c(C)c3occ(-c4ccc(F)cc4)c3cc12	24	nt	i	nt	i
O=C1C=C(NCc2ccc(Cl)cc2)CC(c2ccco2)C1 (centres undefined)	i	i	i	i	nt
Fc1ccc(N/N=C/C=C/c2ccccc2)c(F)c1	20	i	i	i	i
Cc1ccc(N2CC(=O)N(NC(=O)c3sc4nc(C)cc(C)c4c3N)CC2=O)cc1	20	i	i	i	i
CC(C)NC(=O)NC(=O)COC(=O)c1ccccc1O	16	i	i	i	i
C#CCNC(=O)C[C@H]1C[C@@]2(C(=O)OC)C(=C[C@H](C(C)(C)C)O[C@@H]2C)N(CCCCCCCC)C1=O	nt	nt	i	nt	nt
